Results from different studies.
≈ marks a conversion by molar mass, not a printed value.

CCCCCCCCCCCCCCCCCCCCc1cc(O)cc(O)c1 has an IC50 of > 200 µM (Bacillus subtilis; microbial growth).
NC[C@H]1O[C@H](O[C@H]2[C@H](O)[C@@H](O[C@H]3O[C@H](CO)[C@@H](O)[C@H](N)[C@H]3O)[C@H](N)C[C@@H]2N)[C@H](N)C[C@@H]1O gave an MIC of 4.7 µg/mL (Listeria monocytogenes; microbial growth; ATCC19115).
CC[C@H](C)C[C@H](C)CCCCCCCCC(=O)N[C@H]1C[C@@H](O)[C@@H](NCCN)NC(=O)[C@@H]2[C@@H](O)CCN2C(=O)[C@H]([C@H](O)CCN)NC(=O)[C@H]([C@H](O)[C@@H](O)c2ccc(O)cc2)NC(=O)[C@@H]2C[C@@H](O)CN2C(=O)[C@H]([C@@H](C)O)NC1=O gave an MIC50 of 0.125 µg/mL (Nakaseomyces glabratus; microbial growth, broth dilution; MY1381).
With CC(C)C(C)CCCCCCCCCCCc1cc(O)cc(O)c1 (stereo not drawn) the IC50 was 11.4 µM (Bacillus subtilis; microbial growth).
CCOC(=O)c1ccccc1S(=O)(=O)NC(=O)Nc1nc(Cl)cc(OC)n1 gave an MIC50 of 5.6 µM (Nakaseomyces glabratus; microbial growth, broth dilution; 48 h).
CCCCCC/C=C\CCCCCCCCCC(=O)NP(=O)(O)O gave an MIC of 100 µg/mL (Bacillus subtilis; microbial growth; ATCC23857).
Cc1ccccc1C(=O)NN=Cc1ccc(O)c(Br)c1 gave an MFC of 4 µg/mL (≈ 12 µM) (Cryptococcus neoformans; microbial killing).
With O=C(CCCCC1CCCCC1)CP(=O)(O)O the MIC was 25 µg/mL (Bacillus subtilis; microbial growth; ATCC23857).
The MIC of CCCC[C@H]1CN(c2cccc(OC(F)(F)F)c2)C(=O)CN1Cc1cncn1Cc1ccc(Br)cc1 is reported as 3 to 6 µM (Cryptococcus neoformans; microbial growth, broth dilution).
With CCCCCCCCCCCCCCCC(=O)C(F)(F)P(=O)(O)O the MIC was 200 µg/mL (Bacillus subtilis; microbial growth; ATCC23857).
C[C@@H]1[C@H](O)[C@@H](C)/C=C/C=C/C=C/C=C/C=C/C=C/C=C/[C@H](O[C@@H]2O[C@H](C)[C@@H](O)[C@H](N)[C@@H]2O)C[C@@H]2O[C@](O)(C[C@@H](O)C[C@@H](O)[C@H](O)CC[C@@H](O)C[C@@H](O)CC(=O)O[C@H]1C)C[C@H](O)[C@H]2C(=O)O gave an MIC of 1.25 µg/mL (Cryptococcus neoformans; microbial growth; ATCC90113).
For CCCC(=O)CP(=O)(O)O, the MIC was > 200 µg/mL (Bacillus subtilis; microbial growth; ATCC23857).
With CC1(C)S[C@@H]2[C@H](NC(=O)[C@H](N)c3ccccc3)C(=O)N2[C@H]1C(=O)O the inhibition zone was 27 mm (Listeria monocytogenes; microbial growth, well diffusion; ATCC7644; 60000 µg/mL).
The IC50 of CC(C)CCCCCCCCCCCCCCc1cc(O)cc(O)c1 is reported as 10.2 µM (Bacillus subtilis; microbial growth).
O=C(CCCCc1ccccc1)CP(=O)(O)O gave an MIC of > 200 µg/mL (Bacillus subtilis; microbial growth; ATCC23857).
